Screening results deposited in PubChem BioAssay by SRMLSC.
Only a selection was taken, and hits are over-represented in it overall.
bCat KO growth – beta-catenin-lacking colon tumor cell growth suppression. HCT116 beta-catenin knockout viability, CellTiter-Glo, 60 h; hits give low values. 140,000 compounds, 1.5% hits. viability, % at 10 µM;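 active = viability at or under a set limit, the compound median less 4 SD, cut at about 6% in these data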;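 note: 0% = Hyamine 1622 control at 20 µM and 100% = untreated cell control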
H69AR growth 86K – blocks growth of human H69AR lung tumor cells | H69AR lung tumor viability, ATP luminescence, 72 h; hits give low values | viability, % at 10 µM | 85,000 compounds, 6% hits | AID 598;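 active = viability at or below 40%; inactive = viability above 40%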;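 note: multidrug resistant small cell line overexpressing MRP-1 efflux transporter; 100% = mean luminescence of untreated control wells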
HCT116 PTEN-null – suppresses growth of cells with PTEN deletion; HCT116 PTEN-null viability, CellTiter-Glo, 60 h; hits give low values; viability, % at 10 µM; 140,000 compounds, 1.2% hits; AID 827;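 active = viability at or below a set limit, 4 SD under the median of all tested compounds, cut at about 3.7% in these data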;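 note: PTEN knockout HCT116 line with beta catenin targeted HCT116 as companion control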
HUVEC prolif 384 – blocks proliferation of human endothelial cells | HUVEC proliferation, CellTiter-Glo luminescence, 72 h; hits give low values | viability, % at 10 µM (by protocol) | 86,000 compounds, 1.1% hits | AID 648;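 active = viability at or below 30%; inactive = viability above 30%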;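 note: 100% = median luminescence of DMSO-only cell control wells on each plate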
Fibroblast inh – blocks proliferation of human lung fibroblasts; LL 47 human lung fibroblast viability, ATP luminescence; hits give low values; viability, % at 10 µM; 85,000 compounds, 1.1% hits; AID 719;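 active = viability at or below 50% in the single dose screen; inactive = viability above 50%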;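 note: compound exposure lasted 72 h before the ATP readout; 100% = median luminescence of untreated cell-only wells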
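Test system: LL 47 human lung fibroblasts / Incubation: 72 h compound exposure at 37 °C after overnight plating / Technique: luminescent ATP detection, CellTiter-Glo / Compound dosing: 0.1% DMSO in all compound wells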
An asterisk follows results filed as active; / = not tested or not shown.

SMILES	bCat KO growth	H69AR growth 86K	HCT116 PTEN-null	HUVEC prolif 384	Fibroblast inh
CN(C)C=Nc1ncc2c3ccccc3n(CCN(C)C)c2c1C#N	24	54	20	65	63
O=C(CSc1ccc2ccccc2c1)Nc1nc2ccccc2[nH]1	94	/	101	/	/
c1ccc(CCNc2ncnc3scc(C4COc5ccccc5O4)c23)cc1 (centres undefined)	55	28*	50	87	97
Cc1noc(C)c1COc1cccc(C(=O)OCC(=O)N2CC(=O)Nc3ccccc32)c1	19	22*	19	60	59
O=C(Nc1nc2ccccc2n1CCN1CCCCC1)C1CCCCC1	43	31*	56	107	87
COC(=O)C(C(=O)Nc1ccc(OC)cc1)C1CCCCCC1 (centres undefined)	43	21*	49	75	83
O=C(COc1c(Br)cc(Br)c2cccnc12)N1CCc2ccccc2C1	86	53	93	93	97
CCn1cc(C(=O)NCc2ccco2)c(=O)c2cc(S(=O)(=O)N3CCC(C)CC3)ccc21	54	68	62	44	92
COc1ccc(OCCn2nnc(-c3ccc(Cl)cc3)n2)cc1	96	/	99	/	/
COc1ccc(C(NC(=O)c2c(F)c(F)c(F)c(F)c2F)c2ccccc2)cc1 (centres undefined)	1.3*	/	1.7*	/	/
C=Cn1ccnc1P(=S)(c1ccc2c(c1)c1ccccc1n2CC)c1nccn1C=C	25	13*	12	41	52
COc1cc(CCC(=O)OCC(=O)Nc2c(C)cc(C)cc2C)cc(OC)c1OC	102	/	105	/	/
Cc1ccc(NC(=O)CN(C)C(=O)Cn2ncc(Cl)c(Cl)c2=O)cc1	1.6*	/	1.0*	/	/
Clc1ccc(N2CCN(c3ncnc4c3oc3ccccc34)CC2)cc1	/	65	/	27*	117
O=C(/C=C/c1ccccc1)/C=C/c1ccccc1	0.8*	/	0.7*	/	/
COc1cccc(-c2cc(C(=O)Nc3cc(OC)c(OC)c(OC)c3)no2)c1	33	17*	24	50	75
CN1CCN(C2=Cc3ccccc3Sc3cc(F)c(Cl)cc32)CC1	22	0.0*	27	8.8*	94
CCOc1cc(/C=N/NC(=O)CSc2nnc(C)s2)ccc1OCc1ccccc1Cl	55	/	44	/	/
COC(=O)c1[nH]c2cc(OC)ccc2c1NC(=O)c1nonc1C	72	30*	76	90	88
O=c1c2ccccc2nc(COc2ccccc2)n1/N=C/c1cn[nH]c1-c1ccccc1	64	/	19	/	/
Cc1nn(-c2ccccc2)c2c1C(c1ccc(O)c(O)c1)N1C(=N2)C(Nc2ccccc2)=Nc2ccccc21 (centres undefined)	1.1*	21*	1.2*	13*	39*
CCOC(=O)Cn1c(=O)oc2cc(S(=O)(=O)Nc3cccc(C)c3)ccc21	5.2*	101	16	83	101
O=C(NC(Cc1ccccc1)C(=O)O)/C(=C/c1ccco1)NC(=O)c1cccc(Br)c1 (centres undefined)	105	/	99	/	/
CCC1CSC(Nc2ccc(C(=O)/C=C/c3ccc(Br)cc3)cc2)=N1 (centres undefined)	5.4*	/	2.8*	/	/
C/C(O)=C(\C#N)c1nc2ccccc2[nH]1	73	/	69	/	/
SMILES	bCat KO growth	H69AR growth 86K	HCT116 PTEN-null	HUVEC prolif 384	Fibroblast inh
CO/N=C/C(=N\Nc1ccc(C)cc1)C(=O)c1ccc(OC)cc1	28	22*	32	54	55
CCOC(=O)/C(=C\c1cn(C)c2ccccc12)[N+](=O)[O-]	100	/	95	/	/
Cc1cccc(N2CCN(C(=O)c3ccc(CS(=O)(=O)c4ccccc4C)o3)CC2C)c1 (centres undefined)	21	25*	15	43	59
CCOc1ccc(-c2[nH]ncc2Oc2ccccc2OC)c(O)c1	86	46	86	84	97
O=C(NCC1CCCO1)C1CCN(S(=O)(=O)N2CCCC2)CC1 (centres undefined)	102	101	96	84	/
O=C(Nc1ccc(Cl)c(Cl)c1)C1=Cc2ccccc2OC1	2.6*	16*	2.6*	35	92
Cn1c(-c2cccc3ccccc23)n[nH]c1=S	96	/	96	/	/
CCOC(=O)COc1ccc(S(=O)(=O)Nc2ccc(C)cc2)cc1	97	94	93	11*	16*
CCOC(=O)C1CCN(C(=O)CN(c2ccc3c(c2)OCCO3)S(C)(=O)=O)CC1	92	97	92	77	88
CCc1cccc(Nc2cc(C)nc3ncnn23)c1	91	89	93	94	92
COc1cccc(N2CC(O)=C(c3nc4ccccc4c(=O)[nH]3)C2=N)c1	18	29*	17	62	66
O=C(NCCCn1ccnc1)c1ccc(Br)o1	95	/	92	/	/
CC1CCCCC1NC(=O)c1ccc2c(c1)[nH]c(=O)n2C1CCCC1 (centres undefined)	88	21*	83	105	92
CCOC(=O)C1=C(N)n2c(s/c(=C\c3cccnc3)c2=O)=C(C(=O)OCC)C1c1cccnc1 (centres undefined)	/	54	/	92	96
O=S(=O)(NC1CC1)c1ccc(S(=O)(=O)N2CCCC3(CCCCC3)C2)cc1	94	32*	84	60	59
Cn1c(N/N=C\c2cccc(O)c2)cc(=O)n(C)c1=O	98	/	103	/	/
O=C(/C=C/c1ccc(S(=O)(=O)N2CCOCC2)cc1)NCc1ccccc1	90	/	101	/	/
O=C(CN1CCCN(S(=O)(=O)c2ccc(Br)cc2)CC1)Nc1ccc2cn[nH]c2c1	/	2.1*	/	101	103
O=C(Nc1cnc2ccccc2c1)c1cccnc1	101	7.7*	103	106	102
Cc1ccc(-c2nnn(CC(=O)Nc3ccc(S(=O)(=O)N4CCC(C)CC4)cc3)n2)cc1	75	21*	56	66	68
CCc1ccc(NC(=O)CSc2nc3cc(C(=O)OC)ccc3c(=O)n2CC2CCCO2)cc1 (centres undefined)	48	3.5*	8	48	36*
Cc1ccc2c(c1)c1c(n2CC(O)Cn2c(C)nc3ccccc32)/C(=N\O)CCC1 (centres undefined)	39	2.7*	34	3.4*	94
O=C(Nc1ccc(F)cc1)N(CCCN1CCOCC1)Cc1cc2cc3c(cc2[nH]c1=O)OCCO3	62	61	66	81	90
CCc1ccc2[nH]c(=O)c(CN(CCCN3CCOCC3)C(=O)Nc3ccc(F)cc3)cc2c1	88	34*	81	77	94
COc1ccc(C(=O)NC(NC(=S)Nc2ccc(S(N)(=O)=O)cc2)C(Cl)(Cl)Cl)cc1 (centres undefined)	72	/	72	/	/
SMILES	bCat KO growth	H69AR growth 86K	HCT116 PTEN-null	HUVEC prolif 384	Fibroblast inh
C=C(C)COc1ccc(-c2nc(N)ncc2Oc2ccc(OC)cc2)c(O)c1	85	73	64	87	85
CCOC(=O)COc1ccc(S(=O)(=O)Nc2ccc3c(c2)OCO3)cc1	112	100	99	41	63
c1ccc(-c2ccccc2-c2nc(-c3cccnc3)no2)cc1	97	76	85	76	95
CCOC(=O)N1CCC(NS(=O)(=O)c2cc3c(cc2Cl)NC(=O)CO3)CC1	3.9*	25*	4	65	60
Cc1oc(-c2cccc(Cl)c2)nc1CN1CCCC(C(=O)NCc2ccco2)C1 (centres undefined)	66	60	82	76	90
[O-][n+]1onc2c1CCc1nnccc1-2	65	63	80	105	101
